# Tests used:
# [1] = tested on: Japanese participants with T1DM; experiment: Ketogenesis markers; type: in vivo, human; conditions: after 4 weeks of treatment
# Method in brief: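 Serum β-hydroxybutyrate was sampled on Days −1, 1, 7 and 8 and measured by a contract laboratory. The change from baseline in AUC0–24h was calculated on Day 7. Day-28 levels were measured among the laboratory safety parameters and summarised descriptively.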
# [2] = Pharmacokinetics of empagliflozin in plasma; type: in vivo, human
# Method in brief: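 Blood and urine were sampled on Days 1 and 28 of 4-week once-daily oral dosing (2.5, 10, 25 mg). Concentrations were measured by validated LC-MS/MS. Steady state was judged from troughs on Days 2, 7, 14, 21, 27, 28 and 29. Cmax, AUC and t1/2,ss were derived non-compartmentally. Timepoint statistics required ≥2/3 of values within the validated range.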
# [3] = tested on: Japanese participants with T2DM; conditions: 10 mg, Day 28, Japanese T2DM; cited from earlier work
# [4] = tested on: Japanese participants with T1DM; experiment: Weekly recorded insulin dose; type: in vivo, human; conditions: for recorded insulin dose adjusted mean difference vs placebo (95% CI): Week 4; for % of adjusted mean change from baseline in recorded insulin dose (reduction from baseline): within Week 4
# Method in brief: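 Participants recorded basal and bolus insulin doses in a diary. Weekly totals were compiled during 4 weeks of once-daily oral test compound or placebo. At randomization, HbA1c 7.5–<8% prompted a 10% cut in daily insulin; otherwise dosing was at investigator discretion. Changes were analysed by ANCOVA with baseline covariate.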
# Body weight = type: in vivo, human; conditions: Day 28
# Method in brief: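 T1DM participants on multiple daily insulin injections took oral test compound or placebo once daily for 4 weeks. Body weight was measured on Day 28. Change from baseline was analysed by ANCOVA, with treatment as a fixed effect and baseline as a linear covariate.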
# [5] = tested on: participants with T2DM with established cardiovascular disease; conditions: cited from earlier work
# [6] = tested on: Japanese participants with T1DM; experiment: HbA1c and fasting plasma glucose; type: in vivo, human; conditions: Day 28
# Method in brief: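 During 4 weeks of once-daily oral test compound or placebo, blood was drawn for HbA1c on Days 1 and 28. FPG was sampled on Days −1, 1, 2, 7, 8, 14, 21, 28 and 29. Samples were assayed at a central laboratory. Changes from baseline were analysed by ANCOVA (treatment fixed, baseline covariate).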
# [7] = tested on: Japanese participants with T1DM; experiment: 24-hour urinary glucose excretion; type: in vivo, human; conditions: for placebo-corrected adjusted mean (95% CI) change from baseline in 24-hour UGE: Day 7
# Method in brief: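 Japanese adults with T1DM on multiple daily insulin injections, after a 2-week placebo run-in, were randomized 1:1:1:1 to oral test compound 2.5, 10 or 25 mg or placebo once each morning for 4 weeks. All urine was collected over 24 h at baseline and Days 1, 7 and 28. Day-7 change was analysed by ANCOVA (baseline covariate) with LOCF.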
# [8] = tested on: Japanese participants with T1DM; experiment: Continuous glucose monitoring; type: in vivo, human; conditions: within Week 4, CGM
# Method in brief: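 A blinded professional CGM device was worn from Day −6 to Day 28 during once-daily oral test compound or placebo. Glucose exposure was taken as mean daily glucose AUC. Variability was taken as glucose interquartile range, plus % time at ≤70, >70 to ≤180 and >180 mg/dL. Week-4 changes from baseline are adjusted means.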
# [9] = tested on: Japanese participants with T1DM; experiment: Laboratory safety parameters; type: in vivo, human; conditions: empagliflozin groups, Day 28
# Method in brief: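 Blood and urine were collected on Days 1, 7 and 28 of once-daily oral dosing with test compound or placebo. They were measured centrally and summarised descriptively in the treated set.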
# [10] = tested on: Japanese participants with T1DM; experiment: Adverse events and hypoglycaemic episodes during 4-week double-blind treatment; type: in vivo, human; conditions: 4 weeks
# Method in brief: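 In a double-blind, 4-week study, participants took test compound 2.5, 10 or 25 mg or placebo orally once daily. Adverse events were coded in MedDRA 19.1. Hypoglycaemic events were based on scheduled blood glucose tests and/or CGM. Special-interest events included genital and urinary infections and volume depletion. Severe hypoglycaemia and DKA were adjudicated externally. Results were summarised descriptively in all treated participants.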
# participants with T1DM = conditions: vs placebo 4 [0.6%]; cited from earlier work
compound,measurement,setting,value
OC[C@H]1O[C@@H](c2ccc(Cl)c(Cc3ccc(O[C@H]4CCOC4)cc3)c2)[C@H](O)[C@@H](O)[C@@H]1O [empagliflozin],highest individual serum BHB level,[1],approximately 0.8 mmol/L
same,mean serum BHB levels,[1]; all doses,< 0.5 mmol/L
same,exposure (AUC and Cmax) versus dose,[2]; after a single dose and at steady state,increased proportionally with dose
same,Tmax,"[2]; human, plasma, po",~1.5 h
same,time to steady state,"[2]; once daily oral dosing, trough concentrations",≤ 7 days
same,time to peak plasma level after dosing,"[2]; single and multiple oral doses, 2.5-25 mg",1.5 h
same,adjusted effect on UGE,[3],80.9 g/24 h
same,recorded insulin dose adjusted mean difference vs placebo (95% CI),[4]; 2.5 mg,−0.08 U/kg
same,% of adjusted mean change from baseline in recorded insulin dose (reduction from baseline),[4]; 2.5 mg,−20.5%
same,recorded insulin dose adjusted mean difference vs placebo (95% CI),[4]; 10 mg,−0.10 U/kg
same,% of adjusted mean change from baseline in recorded insulin dose (reduction from baseline),[4]; 10 mg,−23.3%
same,recorded insulin dose adjusted mean difference vs placebo (95% CI),[4]; 25 mg,−0.09 U/kg
same,% of adjusted mean change from baseline in recorded insulin dose (reduction from baseline),[4]; 25 mg,−24.2%
same,body weight adjusted mean difference vs placebo (95% CI),Body weight; 2.5 mg,-1.37 kg
same,body weight adjusted mean difference vs placebo (95% CI),Body weight; 10 mg,-1.47 kg
same,body weight adjusted mean difference vs placebo (95% CI),Body weight; 25 mg,-1.70 kg
same,reduction of incident or worsening nephropathy,[5],39%
same,reduction of risk of cardiovascular death,[5],38%
same,FPG adjusted mean difference vs placebo (95% CI),[6]; 2.5 mg,-14.27 mg/dL
same,HbA1c adjusted mean difference vs placebo (95% CI),[6]; 2.5 mg,−0.20%
same,FPG adjusted mean difference vs placebo (95% CI),[6]; 10 mg,-43.63 mg/dL
same,HbA1c adjusted mean difference vs placebo (95% CI),[6]; 10 mg,−0.35%
same,FPG adjusted mean difference vs placebo (95% CI),[6]; 25 mg,-59.57 mg/dL
same,HbA1c adjusted mean difference vs placebo (95% CI),[6]; 25 mg,−0.20%
same,placebo-corrected adjusted mean (95% CI) change from baseline in 24-hour UGE,[7]; 2.5 mg once daily,"65.10 [43.29, 86.90] g/24 h"
same,adjusted effect on UGE,"[7]; 2.5 mg, Day 28, Japanese T1DM",91.0 g/24 h
same,placebo-corrected adjusted mean (95% CI) change from baseline in 24-hour UGE,[7]; 10 mg once daily,"81.19 [58.80, 103.58] g/24 h"
same,placebo-corrected adjusted mean (95% CI) change from baseline in 24-hour UGE,[7]; 25 mg once daily,"98.11 [75.91, 120.31] g/24 h"
same,IQR of glucose adjusted mean difference vs placebo (95% CI),[8]; 2.5 mg,-23.08 mg/dL
same,MDAUC of glucose adjusted mean difference vs placebo (95% CI),[8]; 2.5 mg,-558 mg·h/dL
same,IQR of glucose adjusted mean difference vs placebo (95% CI),[8]; 10 mg,-13.08 mg/dL
same,MDAUC of glucose adjusted mean difference vs placebo (95% CI),[8]; 10 mg,-338 mg·h/dL
same,IQR of glucose adjusted mean difference vs placebo (95% CI),[8]; 25 mg,-22.09 mg/dL
same,MDAUC of glucose adjusted mean difference vs placebo (95% CI),[8]; 25 mg,-514 mg·h/dL
same,changes from baseline in laboratory safety parameters (overall),[9],no significant changes from baseline
same,"Asymptomatic hypoglycaemia with PG ≤70 mg/dL, rate",[10]; 2.5 mg,5.1 episodes per 30 days per participant
same,"Asymptomatic hypoglycaemia with PG ≤70 mg/dL, total number of episodes",[10]; 2.5 mg,62 episodes
same,Death,[10]; 2.5 mg,0 (0) % (n) of participants
same,Decreased renal function,[10]; 2.5 mg,0 (0) % (n) of participants
same,Events consistent with UTI,[10]; 2.5 mg,0 (0) % (n) of participants
same,Events consistent with genital infection,[10]; 2.5 mg,7.7 (1) % (n) of participants
same,Events consistent with volume depletion,[10]; 2.5 mg,0 (0) % (n) of participants
same,Hepatic injury,[10]; 2.5 mg,0 (0) % (n) of participants
same,Hypoglycaemia (AE),[10]; 2.5 mg,92.3 (12) % (n) of participants
same,"Hypoglycaemia requiring assistance, rate",[10]; 2.5 mg,0 (0) episodes per 30 days per participant
same,"Hypoglycaemia requiring assistance, total number of episodes",[10]; 2.5 mg,0 (0) episodes
same,Ketoacidosis,[10]; 2.5 mg,0 (0) % (n) of participants
same,"Symptomatic hypoglycaemia with PG <54 mg/dL, rate",[10]; 2.5 mg,1.5 episodes per 30 days per participant
same,"Symptomatic hypoglycaemia with PG <54 mg/dL, total number of episodes",[10]; 2.5 mg,18 episodes
same,"Symptomatic hypoglycaemia with PG ≥54 and ≤70 mg/dL, rate",[10]; 2.5 mg,1.8 episodes per 30 days per participant
same,"Symptomatic hypoglycaemia with PG ≥54 and ≤70 mg/dL, total number of episodes",[10]; 2.5 mg,22 episodes
same,participants with genital infection (vulvovaginal candidiasis of mild intensity),[10]; 2.5 mg,1 participants
same,≥1 AE,[10]; 2.5 mg,92.3 (12) % (n) of participants
same,≥1 AE leading to discontinuation,[10]; 2.5 mg,0 (0) % (n) of participants
same,≥1 Drug-related AE,[10]; 2.5 mg,84.6 (11) % (n) of participants
same,≥1 Serious AE,[10]; 2.5 mg,0 (0) % (n) of participants
same,≥1 Severe AE,[10]; 2.5 mg,0 (0) % (n) of participants
same,"Asymptomatic hypoglycaemia with PG ≤70 mg/dL, rate",[10]; 10 mg,6.7 episodes per 30 days per participant
same,"Asymptomatic hypoglycaemia with PG ≤70 mg/dL, total number of episodes",[10]; 10 mg,78 episodes
same,Death,[10]; 10 mg,0 (0) % (n) of participants
same,Decreased renal function,[10]; 10 mg,0 (0) % (n) of participants
same,Events consistent with UTI,[10]; 10 mg,0 (0) % (n) of participants
same,Events consistent with genital infection,[10]; 10 mg,0 (0) % (n) of participants
same,Events consistent with volume depletion,[10]; 10 mg,0 (0) % (n) of participants
same,Hepatic injury,[10]; 10 mg,0 (0) % (n) of participants
same,Hypoglycaemia (AE),[10]; 10 mg,100 (12) % (n) of participants
same,"Hypoglycaemia requiring assistance, rate",[10]; 10 mg,0 (0) episodes per 30 days per participant
same,"Hypoglycaemia requiring assistance, total number of episodes",[10]; 10 mg,0 (0) episodes
same,Ketoacidosis,[10]; 10 mg,0 (0) % (n) of participants
same,"Symptomatic hypoglycaemia with PG <54 mg/dL, rate",[10]; 10 mg,2.7 episodes per 30 days per participant
same,"Symptomatic hypoglycaemia with PG <54 mg/dL, total number of episodes",[10]; 10 mg,31 episodes
same,"Symptomatic hypoglycaemia with PG ≥54 and ≤70 mg/dL, rate",[10]; 10 mg,3.9 episodes per 30 days per participant
same,"Symptomatic hypoglycaemia with PG ≥54 and ≤70 mg/dL, total number of episodes",[10]; 10 mg,45 episodes
same,≥1 AE,[10]; 10 mg,100 (12) % (n) of participants
same,≥1 AE leading to discontinuation,[10]; 10 mg,0 (0) % (n) of participants
same,≥1 Drug-related AE,[10]; 10 mg,100 (12) % (n) of participants
same,≥1 Serious AE,[10]; 10 mg,0 (0) % (n) of participants
same,≥1 Severe AE,[10]; 10 mg,0 (0) % (n) of participants
same,"Asymptomatic hypoglycaemia with PG ≤70 mg/dL, total number of episodes",[10]; 25 mg,140 episodes
same,Death,[10]; 25 mg,0 (0) % (n) of participants
same,Decreased renal function,[10]; 25 mg,0 (0) % (n) of participants
same,Events consistent with UTI,[10]; 25 mg,0 (0) % (n) of participants
same,Events consistent with genital infection,[10]; 25 mg,8.3 (1) % (n) of participants
same,Events consistent with volume depletion,[10]; 25 mg,0 (0) % (n) of participants
same,Hepatic injury,[10]; 25 mg,0 (0) % (n) of participants
same,Hypoglycaemia (AE),[10]; 25 mg,100 (12) % (n) of participants
same,"Hypoglycaemia requiring assistance, rate",[10]; 25 mg,0 (0) episodes per 30 days per participant
same,"Hypoglycaemia requiring assistance, total number of episodes",[10]; 25 mg,0 (0) episodes
same,Ketoacidosis,[10]; 25 mg,0 (0) % (n) of participants
same,"Symptomatic hypoglycaemia with PG <54 mg/dL, rate",[10]; 25 mg,1.8 episodes per 30 days per participant
same,"Symptomatic hypoglycaemia with PG <54 mg/dL, total number of episodes",[10]; 25 mg,21 episodes
same,"Symptomatic hypoglycaemia with PG ≥54 and ≤70 mg/dL, rate",[10]; 25 mg,1.0 episodes per 30 days per participant
same,"Symptomatic hypoglycaemia with PG ≥54 and ≤70 mg/dL, total number of episodes",[10]; 25 mg,12 episodes
same,participants with genital infection (vulvovaginal candidiasis of mild intensity),[10]; 25 mg,1 participants
same,≥1 AE,[10]; 25 mg,100 (12) % (n) of participants
same,≥1 AE leading to discontinuation,[10]; 25 mg,0 (0) % (n) of participants
same,≥1 Drug-related AE,[10]; 25 mg,91.7 (11) % (n) of participants
same,≥1 Serious AE,[10]; 25 mg,0 (0) % (n) of participants
same,≥1 Severe AE,[10]; 25 mg,0 (0) % (n) of participants
same,DKA events (investigator-reported or adjudicated),[10]; all doses,No events meeting the criteria for DKA were reported
same,tolerability,"[10]; all three doses (2.5, 10, 25 mg)",generally well tolerated
CCOc1ccc(Cc2cc([C@@H]3O[C@H](SC)[C@@H](O)[C@H](O)[C@H]3O)ccc2Cl)cc1 [sotagliflozin],DKA,participants with T1DM,21 [3.0%] participants [%]

# — article PMC6099358 (Diabetes, Obesity & Metabolism, 2018)
